# Experimental data reported in ChEMBL document CHEMBL3098105, “7,7'-Diazaindirubin--a small molecule inhibitor of casein kinase 2 in vitro and in cells” (Bioorg Med Chem, 2014).
# Activity calls are given as the source filed them. No cut-off for these calls is given here.
# Tests used:
# [1] = target: Mast/stem cell growth factor receptor Kit (Homo sapiens) (UniProt P10721); test: Inhibition of KIT (unknown origin) assessed as residual activity at 1 uM relative to control
# [2] = target: Glycogen synthase kinase-3 beta (Homo sapiens) (UniProt P49841); test: Inhibition of GSK3-beta (unknown origin) assessed as residual activity at 1 uM relative to control
# MCF7 = test: Antiproliferative activity against human MCF7 cells after 3 days by sulforhodamine B assay; type: functional; conditions: MCF7, 72 h
# Procedure, shortened: (§1)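 Tested in the NCI 60 cell line panel. GI50 is the concentration giving 50% inhibition of cell growth, and values are the mean of two series of tests.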
# CAKI-1 = test: Antiproliferative activity against human CAKI-1 cells after 3 days by sulforhodamine B assay; type: functional; conditions: CAKI-1, 72 h; procedure, shortened: as §1
# NCI-H23 = test: Antiproliferative activity against human NCI-H23 cells after 3 days by sulforhodamine B assay; type: functional; conditions: NCI-H23, 72 h; procedure, shortened: as §1
# [3] = target: Tyrosine-protein kinase ZAP-70 (Homo sapiens) (UniProt P43403); test: Inhibition of human ZAP-70 assessed as residual activity at 1 uM relative to control
# [4] = target: Tyrosine-protein kinase Yes (Homo sapiens) (UniProt P07947); test: Inhibition of human Yes assessed as residual activity at 1 uM relative to control
# [5] = target: High affinity nerve growth factor receptor (Homo sapiens) (UniProt P04629); test: Inhibition of human TrkA assessed as residual activity at 1 uM relative to control
# [6] = target: SRSF protein kinase 2 (Homo sapiens) (UniProt P78362); test: Inhibition of human SRPK2 assessed as residual activity at 1 uM relative to control
# [7] = target: Serine/threonine-protein kinase SIK1 (Homo sapiens) (UniProt P57059); test: Inhibition of human SIK assessed as residual activity at 1 uM relative to control
# [8] = target: Serine/threonine-protein kinase Sgk2 (Homo sapiens) (UniProt Q9HBY8); test: Inhibition of human SGK2 assessed as residual activity at 1 uM relative to control
# [9] = target: Tyrosine-protein kinase receptor TYRO3 (Homo sapiens) (UniProt Q06418); test: Inhibition of human Rse assessed as residual activity at 1 uM relative to control
# [10] = target: cGMP-dependent protein kinase 1 (Homo sapiens) (UniProt Q13976); test: Inhibition of human PKG1alpha assessed as residual activity at 1 uM relative to control
# [11] = target: Casein kinase II (Homo sapiens) (UniProt P67870+P68400+P19784); test: Inhibition of CK2 in human MCF7 cells assessed as reduction of Akt phosphorylation at S473 at 0.25 to 8 uM after 2 hrs by Western blot analysis; type: cell-based
# Procedure, shortened: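 Cells were lysed in urea lysis buffer (6 M urea, NaF, Na3VO4, protease inhibitors). 20–40 µg protein was run on 10% SDS-PAGE and detected by ECL. Primary antibodies (pAkt S473, PARP, β-actin loading control) were used at 1:1000 overnight at 4 °C. DMSO was the vehicle control. For the pAkt blots, cells were treated for 2 h with Ly294002 as positive control.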
# Homo sapiens = species: Homo sapiens; test: Inhibition of human PKA assessed as residual activity at 1 uM relative to control
# [12] = target: Serine/threonine-protein kinase Nek6 (Homo sapiens) (UniProt Q9HC98); test: Inhibition of human NEK6 assessed as residual activity at 1 uM relative to control
# [13] = target: T1, Muscle, skeletal receptor tyrosine-protein kinase (Homo sapiens) (UniProt O15146); test: Inhibition of human MuSK assessed as residual activity at 1 uM relative to control
# T1 sequence (whole entry): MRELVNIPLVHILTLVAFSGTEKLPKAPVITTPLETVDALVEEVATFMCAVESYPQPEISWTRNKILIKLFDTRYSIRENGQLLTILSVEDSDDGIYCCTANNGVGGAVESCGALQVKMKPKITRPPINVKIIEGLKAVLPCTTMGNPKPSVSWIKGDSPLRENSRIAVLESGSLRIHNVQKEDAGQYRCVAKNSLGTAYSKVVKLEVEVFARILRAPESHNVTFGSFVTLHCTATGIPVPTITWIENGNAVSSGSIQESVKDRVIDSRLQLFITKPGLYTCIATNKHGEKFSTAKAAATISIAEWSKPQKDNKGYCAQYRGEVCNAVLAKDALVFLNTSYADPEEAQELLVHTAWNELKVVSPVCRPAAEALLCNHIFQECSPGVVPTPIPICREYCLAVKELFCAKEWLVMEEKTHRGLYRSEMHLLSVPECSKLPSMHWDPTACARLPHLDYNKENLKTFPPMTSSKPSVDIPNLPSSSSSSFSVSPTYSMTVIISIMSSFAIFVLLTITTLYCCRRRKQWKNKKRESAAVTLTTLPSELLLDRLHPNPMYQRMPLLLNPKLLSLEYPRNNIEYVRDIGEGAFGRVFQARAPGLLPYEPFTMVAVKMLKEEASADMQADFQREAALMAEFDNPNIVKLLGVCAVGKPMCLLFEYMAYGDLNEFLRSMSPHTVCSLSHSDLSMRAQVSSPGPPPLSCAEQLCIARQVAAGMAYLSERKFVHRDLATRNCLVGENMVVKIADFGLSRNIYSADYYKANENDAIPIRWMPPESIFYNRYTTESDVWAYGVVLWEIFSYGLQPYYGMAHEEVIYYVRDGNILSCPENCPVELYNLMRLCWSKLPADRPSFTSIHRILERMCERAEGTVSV
# [14] = target: MAP kinase-interacting serine/threonine-protein kinase 2 (Homo sapiens) (UniProt Q9HBH9); test: Inhibition of human Mnk2 assessed as residual activity at 1 uM relative to control
# [15] = target: Homeodomain-interacting protein kinase 3 (Homo sapiens) (UniProt Q9H422); test: Inhibition of human HIPK3 assessed as residual activity at 1 uM relative to control
# [16] = target: Receptor-type tyrosine-protein kinase FLT3 (Homo sapiens) (UniProt P36888); test: Inhibition of human Flt3 assessed as residual activity at 1 uM relative to control
# [17] = target: Ephrin type-A receptor 2 (Homo sapiens) (UniProt P29317); test: Inhibition of human EphA2 assessed as residual activity at 1 uM relative to control
# [18] = target: Serine/threonine-protein kinase DCLK2 (Homo sapiens) (UniProt Q8N568); test: Inhibition of human DCAMKL2 assessed as residual activity at 1 uM relative to control
# [19] = target: Serine/threonine-protein kinase Chk2 (Homo sapiens) (UniProt O96017); test: Inhibition of human CHK2 assessed as residual activity at 1 uM relative to control
# [20] = target: Cyclin-dependent kinase 5/CDK5 activator 1 (Homo sapiens) (UniProt Q00535+Q15078); test: Inhibition of human CDK5/p35 assessed as residual activity at 1 uM relative to control; type: protein-complex assay
# [21] = target: Vascular endothelial growth factor receptor 3 (Homo sapiens) (UniProt P35916); test: Inhibition of VEGF-R3 (unknown origin) assessed as residual activity at 1 uM relative to control
# Sequence of Cyclin-dependent kinase 5/CDK5 activator 1 (Homo sapiens) (Q00535 whole entry): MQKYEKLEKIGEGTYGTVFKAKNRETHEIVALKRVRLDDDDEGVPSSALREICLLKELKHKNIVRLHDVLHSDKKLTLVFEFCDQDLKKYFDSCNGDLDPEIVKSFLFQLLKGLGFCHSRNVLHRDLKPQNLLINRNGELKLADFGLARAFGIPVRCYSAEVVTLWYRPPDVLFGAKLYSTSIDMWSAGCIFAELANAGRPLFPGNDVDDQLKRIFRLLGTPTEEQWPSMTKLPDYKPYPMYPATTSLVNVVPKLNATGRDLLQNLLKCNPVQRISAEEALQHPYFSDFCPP
# Sequence of Cyclin-dependent kinase 5/CDK5 activator 1 (Homo sapiens) (Q15078 99-307 partner limits assumed): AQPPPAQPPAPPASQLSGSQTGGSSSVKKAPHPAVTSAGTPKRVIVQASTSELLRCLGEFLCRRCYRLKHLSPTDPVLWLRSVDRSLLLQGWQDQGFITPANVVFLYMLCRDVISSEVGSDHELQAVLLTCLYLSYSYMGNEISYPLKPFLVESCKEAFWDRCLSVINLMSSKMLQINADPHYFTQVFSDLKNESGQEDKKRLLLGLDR
# Sequence of High affinity nerve growth factor receptor (Homo sapiens) (P04629 33-796 limits assumed): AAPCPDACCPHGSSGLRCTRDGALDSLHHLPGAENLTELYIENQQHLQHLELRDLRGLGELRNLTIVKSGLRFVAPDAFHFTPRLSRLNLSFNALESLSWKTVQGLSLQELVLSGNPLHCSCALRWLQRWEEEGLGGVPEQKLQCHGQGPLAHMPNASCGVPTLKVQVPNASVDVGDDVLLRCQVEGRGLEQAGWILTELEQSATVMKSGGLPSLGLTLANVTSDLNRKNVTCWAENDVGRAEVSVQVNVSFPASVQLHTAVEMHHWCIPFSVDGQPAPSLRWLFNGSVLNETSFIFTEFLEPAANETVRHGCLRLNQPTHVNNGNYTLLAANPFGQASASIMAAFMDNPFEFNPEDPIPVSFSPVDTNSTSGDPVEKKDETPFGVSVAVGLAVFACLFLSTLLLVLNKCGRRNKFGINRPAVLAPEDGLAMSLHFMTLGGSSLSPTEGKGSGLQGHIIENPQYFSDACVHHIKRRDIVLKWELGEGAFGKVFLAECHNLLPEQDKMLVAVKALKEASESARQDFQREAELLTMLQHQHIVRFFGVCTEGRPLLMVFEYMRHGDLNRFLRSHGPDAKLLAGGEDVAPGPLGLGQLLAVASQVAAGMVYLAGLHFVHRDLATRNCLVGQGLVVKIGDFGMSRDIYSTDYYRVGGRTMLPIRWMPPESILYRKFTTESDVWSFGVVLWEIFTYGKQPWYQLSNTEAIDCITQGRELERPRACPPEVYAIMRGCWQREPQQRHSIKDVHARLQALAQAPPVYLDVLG
# Sequence of MAP kinase-interacting serine/threonine-protein kinase 2 (Homo sapiens) (Q9HBH9 whole entry, looked up): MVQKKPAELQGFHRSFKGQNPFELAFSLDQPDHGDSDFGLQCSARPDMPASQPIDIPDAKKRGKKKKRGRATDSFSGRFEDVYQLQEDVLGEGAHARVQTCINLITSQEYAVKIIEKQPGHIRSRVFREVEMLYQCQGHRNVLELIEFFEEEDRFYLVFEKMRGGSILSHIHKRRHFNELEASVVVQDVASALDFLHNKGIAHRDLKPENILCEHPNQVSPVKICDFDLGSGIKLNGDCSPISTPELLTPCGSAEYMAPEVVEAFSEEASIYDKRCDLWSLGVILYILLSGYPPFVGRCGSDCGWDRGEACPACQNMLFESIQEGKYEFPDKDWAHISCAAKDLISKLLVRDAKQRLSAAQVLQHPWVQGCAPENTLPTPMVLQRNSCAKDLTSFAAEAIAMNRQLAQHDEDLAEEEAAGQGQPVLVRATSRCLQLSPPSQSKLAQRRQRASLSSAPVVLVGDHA
# Sequence of Serine/threonine-protein kinase Chk2 (Homo sapiens) (O96017 whole entry): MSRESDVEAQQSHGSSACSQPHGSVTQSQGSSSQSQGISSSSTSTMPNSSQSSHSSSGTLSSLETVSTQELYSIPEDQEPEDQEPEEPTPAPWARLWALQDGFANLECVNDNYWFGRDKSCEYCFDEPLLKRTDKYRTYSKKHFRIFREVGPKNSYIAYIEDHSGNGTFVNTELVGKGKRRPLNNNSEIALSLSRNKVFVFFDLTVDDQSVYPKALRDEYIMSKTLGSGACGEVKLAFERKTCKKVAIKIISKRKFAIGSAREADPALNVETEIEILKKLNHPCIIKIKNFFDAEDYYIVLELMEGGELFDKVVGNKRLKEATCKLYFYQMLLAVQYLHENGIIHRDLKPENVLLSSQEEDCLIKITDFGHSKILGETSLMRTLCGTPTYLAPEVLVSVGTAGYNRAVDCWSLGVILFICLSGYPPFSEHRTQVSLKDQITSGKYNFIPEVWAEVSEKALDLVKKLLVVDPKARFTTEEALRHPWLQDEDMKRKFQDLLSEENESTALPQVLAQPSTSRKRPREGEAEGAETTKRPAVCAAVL
# Sequence of Tyrosine-protein kinase receptor TYRO3 (Homo sapiens) (Q06418 whole entry): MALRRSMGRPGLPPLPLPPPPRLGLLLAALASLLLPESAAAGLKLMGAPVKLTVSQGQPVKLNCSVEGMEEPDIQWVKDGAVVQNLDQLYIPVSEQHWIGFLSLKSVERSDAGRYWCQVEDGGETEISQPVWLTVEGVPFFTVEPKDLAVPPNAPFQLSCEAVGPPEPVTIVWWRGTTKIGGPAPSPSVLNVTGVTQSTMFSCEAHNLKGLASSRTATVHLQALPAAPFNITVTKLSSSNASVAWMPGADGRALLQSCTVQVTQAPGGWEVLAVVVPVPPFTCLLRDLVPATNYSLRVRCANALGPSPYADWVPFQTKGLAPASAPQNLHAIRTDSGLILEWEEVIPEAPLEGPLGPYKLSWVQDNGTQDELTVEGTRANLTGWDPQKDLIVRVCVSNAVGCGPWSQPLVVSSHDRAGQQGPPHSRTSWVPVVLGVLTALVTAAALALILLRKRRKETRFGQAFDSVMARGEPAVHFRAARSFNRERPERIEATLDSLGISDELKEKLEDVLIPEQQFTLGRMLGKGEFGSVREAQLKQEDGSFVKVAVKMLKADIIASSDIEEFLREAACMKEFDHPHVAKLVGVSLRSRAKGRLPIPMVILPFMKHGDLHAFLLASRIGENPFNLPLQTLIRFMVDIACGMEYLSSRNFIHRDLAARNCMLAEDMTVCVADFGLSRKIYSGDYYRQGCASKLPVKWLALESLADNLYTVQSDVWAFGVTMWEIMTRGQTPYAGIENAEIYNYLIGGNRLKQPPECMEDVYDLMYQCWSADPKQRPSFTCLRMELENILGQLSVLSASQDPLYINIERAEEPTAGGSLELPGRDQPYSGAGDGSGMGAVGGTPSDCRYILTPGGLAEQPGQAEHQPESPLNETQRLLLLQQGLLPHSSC
# Sequence of Serine/threonine-protein kinase Nek6 (Homo sapiens) (Q9HC98 whole entry): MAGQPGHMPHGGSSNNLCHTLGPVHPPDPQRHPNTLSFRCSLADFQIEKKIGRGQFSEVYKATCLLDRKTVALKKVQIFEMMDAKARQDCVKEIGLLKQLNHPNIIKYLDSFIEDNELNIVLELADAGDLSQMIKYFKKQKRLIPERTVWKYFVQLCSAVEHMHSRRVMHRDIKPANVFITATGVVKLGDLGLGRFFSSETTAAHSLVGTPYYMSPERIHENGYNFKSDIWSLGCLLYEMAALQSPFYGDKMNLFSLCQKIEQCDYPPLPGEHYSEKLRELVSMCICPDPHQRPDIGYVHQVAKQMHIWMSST
# Sequence of Serine/threonine-protein kinase DCLK2 (Homo sapiens) (Q8N568 whole entry): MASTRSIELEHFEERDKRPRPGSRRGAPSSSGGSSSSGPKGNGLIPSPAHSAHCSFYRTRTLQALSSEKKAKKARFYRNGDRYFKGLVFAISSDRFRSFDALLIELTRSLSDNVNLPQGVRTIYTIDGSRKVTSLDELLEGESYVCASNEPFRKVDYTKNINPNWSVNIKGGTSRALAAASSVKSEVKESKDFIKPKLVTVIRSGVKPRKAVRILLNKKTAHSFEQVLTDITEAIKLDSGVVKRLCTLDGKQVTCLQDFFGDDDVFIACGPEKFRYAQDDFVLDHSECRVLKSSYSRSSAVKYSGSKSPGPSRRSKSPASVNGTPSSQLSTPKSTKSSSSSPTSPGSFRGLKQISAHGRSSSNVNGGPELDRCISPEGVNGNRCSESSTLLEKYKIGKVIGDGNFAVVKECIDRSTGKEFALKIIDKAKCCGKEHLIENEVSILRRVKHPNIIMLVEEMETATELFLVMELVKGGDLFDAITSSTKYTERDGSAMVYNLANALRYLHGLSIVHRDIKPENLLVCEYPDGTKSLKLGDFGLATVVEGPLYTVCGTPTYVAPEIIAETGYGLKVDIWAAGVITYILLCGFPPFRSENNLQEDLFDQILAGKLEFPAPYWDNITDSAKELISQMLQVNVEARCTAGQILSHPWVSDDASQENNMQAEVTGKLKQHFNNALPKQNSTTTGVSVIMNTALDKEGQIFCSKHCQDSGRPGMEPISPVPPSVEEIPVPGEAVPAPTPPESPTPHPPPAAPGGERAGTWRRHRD
# Sequence of Tyrosine-protein kinase Yes (Homo sapiens) (P07947 2-543 limits assumed): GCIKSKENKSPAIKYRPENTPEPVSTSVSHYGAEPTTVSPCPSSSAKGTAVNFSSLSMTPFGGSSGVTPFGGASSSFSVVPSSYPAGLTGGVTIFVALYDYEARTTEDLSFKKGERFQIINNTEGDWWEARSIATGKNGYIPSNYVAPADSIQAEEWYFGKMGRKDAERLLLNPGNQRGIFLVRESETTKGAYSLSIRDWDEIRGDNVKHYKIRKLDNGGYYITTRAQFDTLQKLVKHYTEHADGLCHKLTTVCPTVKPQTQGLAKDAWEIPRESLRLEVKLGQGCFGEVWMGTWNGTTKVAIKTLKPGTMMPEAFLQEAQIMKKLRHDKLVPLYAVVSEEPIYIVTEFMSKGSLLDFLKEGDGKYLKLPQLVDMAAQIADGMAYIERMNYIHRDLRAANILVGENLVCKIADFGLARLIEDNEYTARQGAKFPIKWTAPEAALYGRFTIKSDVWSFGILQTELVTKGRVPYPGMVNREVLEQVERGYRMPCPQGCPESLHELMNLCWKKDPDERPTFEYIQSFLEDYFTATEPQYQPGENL
structure (smiles),measurement,setting,value
O=C1Nc2ncccc2/C1=C1/Nc2ncccc2C1=O,Activity,[1],108%
same,Activity,[2],92%
same,GI50,MCF7,1.09 µM
same,GI50,CAKI-1,1.02 µM
same,GI50,NCI-H23,0.376 µM
same,Activity,[3],78%
same,Activity,[4],120%
same,Activity,[5],127%
same,Activity,[6],108%
same,Activity,[7],32%
same,Activity,[8],127%
same,Activity,[9],93%
same,Activity,[10],121%
same,inhibition,[11],Active
same,Activity,Homo sapiens,91%
same,Activity,[12],61%
same,Activity,[13],134%
same,Activity,[14],99%
same,Activity,[15],94%
same,Activity,[16],69%
same,Activity,[17],122%
same,Activity,[18],100%
same,Activity,[19],120%
same,Activity,[20],96%
same,Activity,[21],82%
